Values after ≈ are worked out from the molar mass of the structure shown. Active and inactive are the calls of the source. No cut-off for these calls is given here.
Tests used:
[1] = tested on: Streptococcus pneumoniae; test: Antibacterial activity against Streptococcus pneumoniae ATCC 49619 by standard checkerboard method in presence of pulmonar surfactant and 50 mg/liter Ca2+; type: functional, organism-based
Outline: (§1)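 CLSI broth microdilution in cation-adjusted Mueller-Hinton broth combined with checkerboard of drug against pulmonary surfactant up to 1 mg/ml (25-fold dilution of Survanta); 50 mg/liter Ca2+ added for daptomycin only. Ratios of activity with vs without surfactant given as median and range of two separate experiments.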

[2] = tested on: Streptococcus pneumoniae; test: Ratio of antibacterial activity against Streptococcus pneumoniae ATCC 49619 in presence of 1 mg/ml pulmonar surfactant and 50 mg/liter Ca2+ to antibacterial against Streptococcus pneumoniae ATCC 49619; type: functional; outline: as §1
[3] = tested on: Staphylococcus aureus; test: Antibacterial activity against methicillin-resistant Staphylococcus aureus ATCC 33591 by standard checkerboard method in presence of pulmonar surfactant and 50 mg/liter Ca2+; type: functional, organism-based
Outline: (§2)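 Checkerboard combination of antibiotic with pulmonary surfactant (Survanta) by CLSI broth microdilution in cation-adjusted Mueller-Hinton broth. The top surfactant level was 1 mg/ml, a 25-fold dilution of Survanta. For daptomycin, the broth carried 50 mg/liter Ca2+.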

[4] = tested on: Staphylococcus aureus; test: Ratio of antibacterial activity against methicillin-resistant Staphylococcus aureus ATCC 33591 in presence of 1 mg/ml pulmonar surfactant and 50 mg/liter Ca2+ to antibacterial against methicillin-resistant Staphylococcus aureus ATCC 33591; type: functional
Outline: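 Broth microdilution in cation-adjusted Mueller-Hinton broth (plus 50 mg/liter Ca2+ for daptomycin), with versus without 1 mg/ml pulmonary surfactant (Survanta). Reported as the median and range of activity ratios from two separate experiments.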

[5] = tested on: Streptococcus pneumoniae; test: Antibacterial activity against Streptococcus pneumoniae ATCC 49619 by standard checkerboard method in presence of 0.2 to 1 mg/ml pulmonar surfactant; type: functional, organism-based; outline: as §1
[6] = tested on: Staphylococcus aureus; test: Antibacterial activity against methicillin-resistant Staphylococcus aureus ATCC 33591 by standard checkerboard method in presence of 0.2 to 1 mg/ml pulmonar surfactant; type: functional, organism-based; outline: as §2
[7] = tested on: Streptococcus pneumoniae; test: Antibacterial activity against Streptococcus pneumoniae
[8] = Cmin in healthy human at 10 mg/kg, iv once daily for 3 days measured at 24 after start of infusion; type: ADME, organism-based; set-up: dose 10 mg/kg, route intravenous; conditions: in vivo, read-out: Cmin
Outline: (§3)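 Plasma from healthy adults given 10 mg/kg IV over 60 min daily for 3 days, sampled before infusions 1 and 3 and 1, 2, 4, 6, 8, 12, 24 h after the third; validated LC-MS/MS (LLOQ 0.25 μg/ml). Noncompartmental analysis: Cmax, Tmax, Cmin observed; AUC0-24 linear trapezoidal; kel by log-linear regression; t1/2 = 0.693/kel; CL = dose/AUC0-24.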

[9] = Ratio of drug level in alveolar macrophage to plasma of healthy human undergoing fiber-optic bronchoscopy at 10 mg/kg, iv once daily for 3 days measured at 24 hrs after start of infusion; conditions: alveolar macrophages / plasma
[10] = Mean residence time in healthy human at 10 mg/kg, iv once daily for 3 days measured at 24 after start of infusion; type: ADME, organism-based; set-up: dose 10 mg/kg, route intravenous; conditions: in vivo; outline: as §3
[11] = Terminal half life in healthy human at 10 mg/kg, iv once daily for 3 days measured at 24 after start of infusion; type: ADME, organism-based; set-up: dose 10 mg/kg, route intravenous; conditions: in vivo, read-out: beta t1/2 (converted); outline: as §3
[12] = Clearance at steady state in healthy human at 10 mg/kg, iv once daily for 3 days measured at 24 after start of infusion; type: ADME, organism-based; set-up: dose 10 mg/kg, route intravenous; conditions: in vivo, read-out: CLss (converted); outline: as §3
[13] = tested on: Homo sapiens; test: Toxicity in healthy human assessed as pulmonar infection at 10 mg/kg, iv once daily for 3 days; type: organism-based; set-up: dose 10 mg/kg, route intravenous; conditions: in vivo, 72 h
[14] = Drug level in epithelial lining fluid of healthy human undergoing fiber-optic bronchoscopy at 10 mg/kg, iv once daily for 3 days measured at 24 hrs after start of infusion by validated liquid chromatography; type: ADME, organism-based; set-up: dose 10 mg/kg, route intravenous; conditions: read-out: Drug uptake
[15] = tested on: Homo sapiens; test: Toxicity in healthy human assessed as pulmonar inflammation at 10 mg/kg, iv once daily for 3 days; type: organism-based; set-up: dose 10 mg/kg, route intravenous; conditions: in vivo, 72 h
[16] = tested on: Streptococcus pneumoniae; test: Antibacterial activity against […] Streptococcus pneumoniae; type: functional
Outline: (§4)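 MICs by CLSI reference broth microdilution in cation-adjusted Mueller-Hinton broth. For daptomycin testing, the medium was supplemented with 50 mg/liter Ca2+.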

[17] = tested on: Staphylococcus aureus; test: Antibacterial activity against methicillin-resistant Staphylococcus aureus; type: functional
[18] = Drug level in alveolar macrophage of healthy human undergoing fiber-optic bronchoscopy at 10 mg/kg, iv once daily for 3 days measured at 12 after start of infusion by validated liquid chromatography; type: ADME, organism-based; set-up: dose 10 mg/kg, route intravenous; conditions: alveolar macrophages, read-out: Drug uptake
[19] = tested on: Homo sapiens; test: Toxicity in healthy human at 10 mg/kg, iv once daily for 3 days by clinical laboratory test; type: organism-based; set-up: dose 10 mg/kg, route intravenous; conditions: in vivo, 72 h
Outline: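 Safety monitored by physical examinations, electrocardiographs and clinical laboratory tests (hematology, serum chemistry, urinalysis) at screening and specified times during 3 days of 10 mg/kg 1-h IV infusions.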

[20] = Ratio of drug level in alveolar macrophage to plasma of healthy human undergoing fiber-optic bronchoscopy at 10 mg/kg, iv once daily for 3 days measured at 12 hrs after start of infusion; conditions: alveolar macrophages / plasma
[21] = Plasma concentration in healthy human undergoing fiber-optic bronchoscopy at 10 mg/kg, iv once daily for 3 days measured at 12 hrs after start of infusion by validated liquid chromatography; type: ADME, organism-based; set-up: dose 10 mg/kg, route intravenous
[22] = Drug level in epithelial lining fluid of healthy human undergoing fiber-optic bronchoscopy at 10 mg/kg, iv once daily for 3 days measured at 8 hrs after start of infusion by validated liquid chromatography; type: ADME, organism-based; set-up: dose 10 mg/kg, route intravenous; conditions: read-out: Drug uptake
[23] = AUC (0 to 24) in epithelial lining fluid of healthy human at 10 mg/kg, iv once daily for 3 days; type: ADME, organism-based; set-up: time < 24 hr, dose 10 mg/kg, route intravenous; conditions: in vivo, 24 h
[24] = Tmax in healthy human at 10 mg/kg, iv once daily for 3 days measured at 24 after start of infusion; type: ADME, organism-based; set-up: dose 10 mg/kg, route intravenous; conditions: in vivo; outline: as §3
[25] = tested on: Staphylococcus aureus; test: Antibacterial activity against methicillin-resistant Staphylococcus aureus ATCC 33591 by CLSI broth microdilution method; type: functional; outline: as §4
[26] = tested on: Homo sapiens; test: Plasma protein binding in healthy human undergoing fiber-optic bronchoscopy at 10 mg/kg, iv once daily for 3 days; conditions: read-out: PPB (converted)
[27] = Drug level in alveolar macrophage of healthy human undergoing fiber-optic bronchoscopy at 10 mg/kg, iv once daily for 3 days measured at 24 after start of infusion by validated liquid chromatography; type: ADME, organism-based; set-up: dose 10 mg/kg, route intravenous; conditions: alveolar macrophages, read-out: Drug uptake
[28] = Cmax in healthy human at 10 mg/kg, iv once daily for 3 days measured at 24 after start of infusion; type: ADME, organism-based; set-up: dose 10 mg/kg, route intravenous; conditions: in vivo; outline: as §3
[29] = tested on: Staphylococcus aureus; test: Antibacterial activity against methicillin-susceptible Staphylococcus aureus; type: functional; outline: as §4
[30] = tested on: Homo sapiens; test: Toxicity in healthy human at 10 mg/kg/day infused over 1 hr; type: organism-based; conditions: in vivo
[31] = Plasma concentration in healthy human undergoing fiber-optic bronchoscopy at 10 mg/kg, iv once daily for 3 days measured at 24 hrs after start of infusion by validated liquid chromatography; type: ADME, organism-based; set-up: dose 10 mg/kg, route intravenous
[32] = Drug level in alveolar macrophage of healthy human undergoing fiber-optic bronchoscopy at 10 mg/kg, iv once daily for 3 days measured at 8 hrs after start of infusion by validated liquid chromatography; type: ADME, organism-based; set-up: dose 10 mg/kg, route intravenous; conditions: alveolar macrophages, read-out: Drug uptake
[33] = tested on: Mus musculus; test: fAUC (0 to 24) in mouse pneumonia model at 40 mg/kg; type: ADME, organism-based; set-up: dose 40 mg/kg; conditions: in vivo

CCCCCCCCCC(=O)N[C@@H](Cc1c[nH]c2ccccc12)C(=O)N[C@H](CC(N)=O)C(=O)N[C@@H](CC(=O)O)C(=O)N[C@@H]1C(=O)NCC(=O)N[C@@H](CCCN)C(=O)N[C@@H](CC(=O)O)C(=O)N[C@H](C)C(=O)N[C@@H](CC(=O)O)C(=O)NCC(=O)N[C@H](CO)C(=O)N[C@@H]([C@H](C)CC(=O)O)C(=O)N[C@@H](CC(=O)c2ccccc2N)C(=O)O[C@@H]1C
Activity [1]: inactive | Ratio [2]: 128 | Activity [3]: inactive | Ratio [4]: 32

CN[C@H](CC(C)C)C(=O)N[C@H]1C(=O)N[C@@H](CC(N)=O)C(=O)N[C@H]2C(=O)N[C@H]3C(=O)N[C@H](C(=O)N[C@H](C(=O)O)c4cc(O)cc(O)c4-c4cc3ccc4O)[C@H](O)c3ccc(c(Cl)c3)Oc3cc2cc(c3O[C@@H]2O[C@H](CO)[C@@H](O)[C@H](O)[C@H]2O[C@H]2C[C@](C)(N)[C@H](O)[C@H](C)O2)Oc2ccc(cc2Cl)[C@H]1O
Activity [5]: Active | Activity [6]: Active

CO/N=C(\C(=O)N[C@@H]1C(=O)N2C(C(=O)O)=C(CSc3nc(=O)c(O)nn3C)CS[C@H]12)c1csc(N)n1
Activity [5]: Active | Activity [6]: Active

CCCCCCCCCCNCCN[C@@]1(C)C[C@H](O[C@H]2[C@H](Oc3c4cc5cc3Oc3ccc(cc3Cl)[C@@H](O)[C@@H](NC(=O)[C@@H](CC(C)C)NC)C(=O)N[C@@H](CC(N)=O)C(=O)N[C@H]5C(=O)N[C@H]3C(=O)N[C@H](C(=O)N[C@H](C(=O)O)c5cc(O)c(CNCP(=O)(O)O)c(O)c5-c5cc3ccc5O)[C@H](O)c3ccc(c(Cl)c3)O4)O[C@H](CO)[C@@H](O)[C@@H]2O)O[C@@H](C)[C@H]1O [TELAVANCIN]
MIC90 [7]: 0.03 µg/mL (≈ 0.0171 µM) | concentration at 72 h [8]: 8110 ng/mL | Kp at 24 h [9]: 6.67 | MRT [10]: 9.42 h | half-life [11]: 7.41 h | clearance [12]: 0.217 mL/min/kg | Activity [13]: Non-toxic | concentration at 24 h [14]: 900 ng/mL | Activity [15]: Non-toxic | MIC90 [16]: 0.03 µg/mL (≈ 0.0171 µM) | MIC90 [17]: 0.5 µg/mL (≈ 0.285 µM) | concentration at 72 h [18]: 45000 ng/mL | Activity [19]: Non-toxic | Kp at 12 h [20]: 1.93 | concentration at 12 h [21]: 22900 ng/mL | concentration at 8 h [22]: 3700 ng/mL | AUC [23]: 45 µg/h/mL | Tmax [24]: 1 h | Activity [5]: Active | Activity [25]: 0.5 µg/mL | fraction unbound at 72 h [26]: 0.1 | concentration at 72 h [27]: 42000 ng/mL | Cmax [28]: 116000 ng/mL | MIC90 [29]: 0.5 µg/mL (≈ 0.285 µM) | Activity [30]: Non-toxic | Activity [6]: Active | concentration at 24 h [31]: 7280 ng/mL | concentration at 8 h [32]: 19000 ng/mL | fAUC [33]: 52.3 µg/h/mL
